Measurements from different studies.

| SMILES | target or system | assay | test system | setting | quantity | value |
| --- | --- | --- | --- | --- | --- | --- |
| Nc1nc(S)nc(O)c1N=Cc1cn(-c2ccccc2)nc1-c1ccc(Cl)cc1 | MCF-10A | cell growth or viability |  | 48 h | CC50 | > 40 µM |
| O=C(CN1CCN(c2ccc(Cl)cc2)CC1)Nc1ccc(C(=O)C=Cc2ccco2)cc1 | MCF-10A | cell growth or viability, MTT |  | 50 µM, 96 h | viability | 90% |
| CNS(=O)(=O)c1ccc(Nc2ncc(C(F)(F)F)c(N3CCC[C@](C)(O)C3)n2)c(C)c1 | MDCK |  | Caco-2 | 1 µM, 2 h, pH 7.4 | Papp A→B | 16 ×10⁻⁶ cm/s |
| COc1nc(-c2cccc(-c3ccccc3)c2C)ccc1CNCCNC(=O)CCCCCCCCCCC(=O)N1CCN(CCNC(=O)c2cc3c(=O)n4cccc(C)c4nc3n(CCc3cccs3)c2=N)CC1 |  |  | male Sprague-Dawley rat, plasma | oral, 40 mg/kg | half-life | 408 min |
| Cc1cc(S(=O)(=O)N[C@H]2CC[C@H](CN3CCN(c4ccc(C5CCC(=O)NC5=O)c(Cl)c4)CC3)CC2)ccc1Nc1ncc(C(F)(F)F)c(N2CCC[C@](C)(O)C2)n1 (stereo partly drawn) | MDCK |  | Caco-2 | 1 µM, 2 h, pH 7.4 | Papp A→B | 1.3 ×10⁻⁶ cm/s |
| O=c1c2ccc(OCc3cccc(OC(F)(F)F)c3)cc2[nH]c2ccc(Cl)c(F)c12 |  | metabolic stability | mouse, liver microsomes | 1 µM, pH 7.4 | half-life | > 60 min |
| COc1ccc(N2CCN(CC(=O)Nc3ccc(C4=NN(C(C)=O)C(c5ccc(Br)cc5)C4)cc3)CC2)cc1 (stereo not drawn) | MCF-10A | cell growth or viability, MTT |  | 50 µM, 96 h | viability | 86% |
| O=c1c2c([nH]c3cccc(Oc4ccc(OC(F)(F)F)cc4)c13)CCCC2 |  | metabolic stability | mouse, liver microsomes | 1 µM, pH 7.4 | half-life | 11.9 min |
| Cc1ccc(C=CC(=O)c2ccc(NC(=O)CN3CCN(c4ccc(Cl)cc4)CC3)cc2)cc1 | MCF-10A | cell growth or viability, MTT |  | 50 µM, 96 h | viability | 89% |
| Cc1cc(S(=O)(=O)NC2CC(N3CCN(CC4CCN(c5cccc6c5n(C)c(=O)n6C5CCC(=O)NC5=O)CC4)CC3)C2)ccc1Nc1ncc(C(F)(F)F)c(N2CCC[C@](C)(O)C2)n1 (stereo partly drawn) | MDCK |  | Caco-2 | 1 µM, 2 h, pH 7.4 | Papp A→B | 1.2 ×10⁻⁶ cm/s |
| COc1ccc(N2CCN(CC(=O)Nc3ccc(C(=O)C=Cc4ccc(Br)cc4)cc3)CC2)cc1 | MCF-10A | cell growth or viability, MTT |  | 50 µM, 96 h | viability | 90% |
| Cc1cc(S(=O)(=O)N[C@]2(C)C[C@H](N3CCN(CC4CCN(c5ccc6c(c5F)n(C)c(=O)n6C5CCC(=O)NC5=O)CC4)CC3)C2)ccc1Nc1ncc(C(F)(F)F)c(N2CCC[C@](C)(O)C2)n1 (stereo partly drawn) | MDCK |  | Caco-2 | 1 µM, 2 h, pH 7.4 | Papp A→B | 3.2 ×10⁻⁶ cm/s |
| CC(=O)N1N=C(c2ccc(NC(=O)CN3CCN(c4ccc(Cl)cc4)CC3)cc2)CC1c1ccc(Cl)cc1Cl (stereo not drawn) | MCF-10A | cell growth or viability, MTT |  | 50 µM, 96 h | viability | 91% |
| O=c1c2ccc(Oc3ccc(OC(F)(F)F)cc3)cc2[nH]c2cc(Cl)c(F)cc12 |  | metabolic stability | mouse, liver microsomes | 1 µM, pH 7.4 | half-life | > 60 min |
| COc1ccc(N2CCN(CC(=O)Nc3ccc(C(=O)C=Cc4ccco4)cc3)CC2)cc1 | MCF-10A | cell growth or viability, MTT |  | 50 µM, 96 h | viability | 82% |
| C[C@H]1Oc2cc(cnc2N)-c2c(nn(C)c2C#N)CN(C)C(=O)c2ccc(F)cc21 |  |  | male Sprague-Dawley rat, brain | oral, 10 mg/kg, 24 h, single dose | concentration | 16.4 ng/g |
| CNS(=O)(=O)c1ccc(Nc2ncc(C(F)(F)F)c(N3CCC(C)(O)CC3)n2)c(C)c1 | MDCK |  | Caco-2 | 1 µM, 2 h, pH 7.4 | Papp A→B | 9 ×10⁻⁶ cm/s |
| O=c1c2ccc(OCc3cccc(C(F)(F)F)c3)cc2[nH]c2ccc(Cl)c(F)c12 |  | metabolic stability | mouse, liver microsomes | 1 µM, pH 7.4 | half-life | > 60 min |
| CC(=O)N1N=C(c2ccc(NC(=O)CN3CCN(c4ccc(Cl)cc4)CC3)cc2)CC1c1ccc(C)cc1 (stereo not drawn) | MCF-10A | cell growth or viability, MTT |  | 50 µM, 96 h | viability | 89% |
| O=c1c2c([nH]c3cc(Oc4cccc(OC(F)(F)F)c4)ccc13)CCCC2 |  | metabolic stability | mouse, liver microsomes | 1 µM, pH 7.4 | half-life | > 60 min |
| COc1ccc(N2CCN(CC(=O)Nc3ccc(C(=O)C=Cc4ccc(Cl)cc4Cl)cc3)CC2)cc1 | MCF-10A | cell growth or viability, MTT |  | 50 µM, 96 h | viability | 86% |
| CCCN(CCC)CCNc1ccc2c(=O)c3c([nH]c2c1)CCCC3 |  | metabolic stability | mouse, liver microsomes | 1 µM, pH 7.4 | half-life | 16.9 min |
| Cc1cc(S(=O)(=O)NC2CC(N3CCN(CC4CCN(c5ccc(NC6CCC(=O)NC6=O)cc5C)CC4)CC3)C2)ccc1Nc1ncc(C(F)(F)F)c(N2CCC[C@](C)(O)C2)n1 (stereo partly drawn) | MDCK |  | Caco-2 | 1 µM, 2 h, pH 7.4 | Papp A→B | 3.5 ×10⁻⁶ cm/s |
| O=c1c2ccc(OCc3cccc(OC(F)(F)F)c3)cc2[nH]c2cc(Cl)cc(F)c12 |  | metabolic stability | mouse, liver microsomes | 1 µM, pH 7.4 | half-life | > 60 min |
| Nc1nc(S)nc(O)c1N=Cc1cn(-c2ccccc2)nc1-c1ccccc1 | MCF-10A | cell growth or viability |  | 48 h | CC50 | > 30 µM |
| CC(C)(C)OC(=O)N1CCC(Oc2ccc3c(=O)c4c(F)cc(Cl)cc4[nH]c3c2)CC1 |  | metabolic stability | mouse, liver microsomes | 1 µM, pH 7.4 | half-life | > 60 min |
| CNS(=O)(=O)c1ccc(Nc2ncc3cc(Cl)c(=O)n(C4CCCC4)c3n2)c(C)c1 | MDCK |  | Caco-2 | 1 µM, 2 h, pH 7.4 | Papp A→B | 3.6 ×10⁻⁶ cm/s |
